# Most compounds without a hit are left out; they make up all but 1.4% or so of the library.
# PG9 Ab binder – binders of HIV-1 gp120 antibody PG9, primary screen, biochemical, TR-FRET | inhibition, % at 6.7 µM | 0.43% of 360,000 active | TR-FRET gp120-PG9 antibody binding; in the data active = inhibition above about 8.5%
# NR2E3 ag-1 – inhibitors of NR2E3-RetCOR corepressor binding, primary screen, NR2E3 agonist project, biochemical, TR-FRET, GST-NR2E3, biotin-RetCOR | Photoreceptor-specific nuclear receptor (Homo sapiens), Q9Y5X4 | 1536-well | inhibition of corepressor binding, % at 4.78 µM | 0.12% of 320,000 active | AID 2300, 2010;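 active = percent inhibition above the cutoff of mean plus 3 SD of all tested compounds, set per screening campaign, cut at about 20% in these data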;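 also: 0% = DMSO wells and 100% = biotin wells as full block of FRET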
#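 Material: NR2E3–RetCOR corepressor complex / Incubation: Compound–protein incubation for 5 h at 4 °C / Dosing: compound at 4.8 µM, single dose / Detection: time-resolved FRET / Benchmarks: high control biotin, low control 0.6% DMSO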
# NR2E3 ag-2 – NR2E3 agonists in two-hybrid cells, primary screen, cell-based, luminescence, CHO-S, Gal4-NCOR/VP16-NR2E3. Photoreceptor-specific nuclear receptor (Homo sapiens), Q9Y5X4. inhibition of corepressor binding, % at 3.98 µM. 0.35% of 360,000 active. luciferase;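 active = inhibition above the mean of all tested compounds plus 3 SD, cut at about 70% in these data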;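 also: 0% = DMSO with NR2E3 transfected cells and 100% = cells lacking NR2E3 construct; higher means lower luciferase signal from less NR2E3 corepressor binding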
# Rev-erbA mod – modulators of Rev-erb alpha DNA binding, primary screen, biochemical, FITC-DNA, fluorescence polarization, uHTS; Nuclear receptor subfamily 1 group D member 1 (Homo sapiens), P20393; Rev-erbα–FITC-DNA binding, 90 min; activity, % at 10 µM; 0.79% of 370,000 active;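 active = activity above about 14%, limit read from the data; passing the limit was not always enough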;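 also: 0% = DMSO wells with 35 nM protein and 100% = DMSO wells with 750 nM protein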
# NR2E3 ag confirm-1 – NR2E3 agonists, confirmation, biochemical, TR-FRET; shares compounds with NR2E3 ag-1; cell-free NR2E3 corepressor release, 5 h; activation (reported as inhibition), % at 3.98 µM; 39% of 360 active; AID 2379, 2010; in the data active = activation above about 20%
# PPARg-NCOR2 ctr – agonists of PPARg-NCOR2 corepressor interaction, counter-screen for NR2E3 agonist project, biochemical, TR-FRET. shares compounds with NR2E3 ag-1. TR-FRET PPARg-NCOR2 coregulator interaction. inhibition, % at 3.98 µM. 45% of 360 active. AID 504787, 2011; in the data active = inhibition above about 20%;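 also: 0% = DMSO vehicle and 100% = wells without protein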
# Target sequence (P37231 whole entry, looked up): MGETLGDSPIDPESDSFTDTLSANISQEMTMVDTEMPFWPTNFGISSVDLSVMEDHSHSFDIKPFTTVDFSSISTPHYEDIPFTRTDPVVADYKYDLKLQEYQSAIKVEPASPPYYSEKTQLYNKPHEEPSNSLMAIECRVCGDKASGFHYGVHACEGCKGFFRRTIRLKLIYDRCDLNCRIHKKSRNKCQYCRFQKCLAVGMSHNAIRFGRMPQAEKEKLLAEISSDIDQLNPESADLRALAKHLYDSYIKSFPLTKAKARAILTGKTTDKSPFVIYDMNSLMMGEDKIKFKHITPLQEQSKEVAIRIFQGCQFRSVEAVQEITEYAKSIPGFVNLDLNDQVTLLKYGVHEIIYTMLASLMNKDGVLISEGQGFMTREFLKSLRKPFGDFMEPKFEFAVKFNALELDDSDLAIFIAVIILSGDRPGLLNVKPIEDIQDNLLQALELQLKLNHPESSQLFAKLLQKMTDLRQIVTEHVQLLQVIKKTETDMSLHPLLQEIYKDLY
# Target sequence (Q9Y618 whole entry, looked up): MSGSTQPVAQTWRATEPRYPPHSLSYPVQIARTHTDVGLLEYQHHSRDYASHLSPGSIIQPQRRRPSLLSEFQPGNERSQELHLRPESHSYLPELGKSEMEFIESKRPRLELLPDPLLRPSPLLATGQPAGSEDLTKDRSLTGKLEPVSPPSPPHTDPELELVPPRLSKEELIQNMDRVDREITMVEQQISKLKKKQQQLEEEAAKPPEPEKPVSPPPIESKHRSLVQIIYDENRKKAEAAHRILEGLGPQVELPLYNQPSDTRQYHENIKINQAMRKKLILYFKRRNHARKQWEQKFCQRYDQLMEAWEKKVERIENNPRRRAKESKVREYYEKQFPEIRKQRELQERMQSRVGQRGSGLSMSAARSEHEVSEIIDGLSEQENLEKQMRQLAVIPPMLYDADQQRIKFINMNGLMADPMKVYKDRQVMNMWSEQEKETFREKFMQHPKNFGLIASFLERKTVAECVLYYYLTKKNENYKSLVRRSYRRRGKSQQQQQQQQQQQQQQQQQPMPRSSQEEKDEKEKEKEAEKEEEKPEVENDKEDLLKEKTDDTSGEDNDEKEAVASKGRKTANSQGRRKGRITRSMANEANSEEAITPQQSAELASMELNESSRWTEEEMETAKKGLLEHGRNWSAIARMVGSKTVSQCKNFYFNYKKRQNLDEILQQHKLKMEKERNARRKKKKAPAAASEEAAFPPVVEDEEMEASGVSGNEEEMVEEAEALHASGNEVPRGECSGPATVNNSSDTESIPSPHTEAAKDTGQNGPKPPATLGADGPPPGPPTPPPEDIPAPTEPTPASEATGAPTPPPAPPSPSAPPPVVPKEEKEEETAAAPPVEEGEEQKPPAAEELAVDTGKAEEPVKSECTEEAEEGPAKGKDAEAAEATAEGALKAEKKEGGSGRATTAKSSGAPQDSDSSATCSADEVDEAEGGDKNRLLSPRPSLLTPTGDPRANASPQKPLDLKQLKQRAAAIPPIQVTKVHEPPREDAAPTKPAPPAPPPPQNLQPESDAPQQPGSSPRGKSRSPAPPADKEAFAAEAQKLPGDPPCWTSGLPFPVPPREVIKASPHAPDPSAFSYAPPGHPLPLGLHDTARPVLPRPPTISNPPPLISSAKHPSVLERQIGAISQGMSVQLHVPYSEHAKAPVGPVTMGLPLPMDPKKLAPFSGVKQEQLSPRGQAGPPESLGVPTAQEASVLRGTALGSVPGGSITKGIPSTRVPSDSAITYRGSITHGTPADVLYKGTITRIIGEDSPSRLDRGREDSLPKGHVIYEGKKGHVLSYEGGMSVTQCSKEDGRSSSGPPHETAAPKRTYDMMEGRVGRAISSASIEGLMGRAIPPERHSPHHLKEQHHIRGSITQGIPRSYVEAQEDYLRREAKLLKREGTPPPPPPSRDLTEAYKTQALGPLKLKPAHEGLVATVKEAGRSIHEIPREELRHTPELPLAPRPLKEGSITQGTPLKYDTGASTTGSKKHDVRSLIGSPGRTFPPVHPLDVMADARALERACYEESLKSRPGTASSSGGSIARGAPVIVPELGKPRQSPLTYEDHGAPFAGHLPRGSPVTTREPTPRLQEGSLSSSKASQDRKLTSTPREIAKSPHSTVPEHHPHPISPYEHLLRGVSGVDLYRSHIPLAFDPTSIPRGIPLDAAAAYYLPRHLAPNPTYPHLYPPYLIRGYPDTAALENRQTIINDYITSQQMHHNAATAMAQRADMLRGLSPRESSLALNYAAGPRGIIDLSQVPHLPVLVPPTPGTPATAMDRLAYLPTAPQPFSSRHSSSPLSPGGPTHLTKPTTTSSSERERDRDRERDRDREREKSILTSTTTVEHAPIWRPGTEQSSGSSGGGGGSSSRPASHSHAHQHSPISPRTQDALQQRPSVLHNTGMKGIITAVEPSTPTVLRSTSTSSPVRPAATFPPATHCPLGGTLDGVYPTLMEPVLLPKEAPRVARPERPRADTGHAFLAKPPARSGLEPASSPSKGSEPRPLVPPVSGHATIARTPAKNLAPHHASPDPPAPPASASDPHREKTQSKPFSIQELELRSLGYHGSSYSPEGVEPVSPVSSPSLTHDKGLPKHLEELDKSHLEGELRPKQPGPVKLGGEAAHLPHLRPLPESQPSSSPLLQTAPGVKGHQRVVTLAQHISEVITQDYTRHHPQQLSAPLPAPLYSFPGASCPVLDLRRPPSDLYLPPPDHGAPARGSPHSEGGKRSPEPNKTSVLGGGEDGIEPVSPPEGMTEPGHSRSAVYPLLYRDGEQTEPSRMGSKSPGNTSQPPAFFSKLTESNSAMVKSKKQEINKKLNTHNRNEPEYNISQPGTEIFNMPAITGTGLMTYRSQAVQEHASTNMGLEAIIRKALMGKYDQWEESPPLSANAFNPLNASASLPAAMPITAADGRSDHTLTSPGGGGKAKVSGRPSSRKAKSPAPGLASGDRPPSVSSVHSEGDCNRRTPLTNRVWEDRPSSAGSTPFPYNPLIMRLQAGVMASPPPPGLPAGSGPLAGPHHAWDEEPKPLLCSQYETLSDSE
# NR2E3 ag confirm-2 – NR2E3 agonist confirmation in cells, cell-based, luminescence, CHO-S two-hybrid; shares compounds with NR2E3 ag-2; CHO-S mammalian two-hybrid NR2E3-NCOR, luciferase luminescence; inhibition, % at 3.98 µM; 51% of 2,300 active; AID 624378, 2012;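 active = average inhibition above a cutoff equal to the mean inhibition of all tested compounds plus one SD, cut at about 70% in these data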;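 also: 0% = DMSO in NR2E3 cells and 100% = DMSO in cells lacking NR2E3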
# GAL4-VP16 luc – GAL4-VP16 reporter modulators, confirmation, counter-screen for NR2E3 agonist project, cell-based, luminescence, CHO-S, high throughput. shares compounds with NR2E3 ag-2. inhibition, % at 3.98 µM. 29% of 2,300 active. CHO-S GAL4-VP16 luciferase reporter;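 active = mean inhibition above a cutoff equal to the average over all tested compounds plus one standard deviation, cut at about 70% in these data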;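 also: luciferase from a UAS reporter driven by GAL4-VP16 transactivation; 0% = DMSO with VP16-transfected cells and 100% = DMSO with cells lacking VP16; higher means less reporter light so more repression of VP16 activity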
# PG9 binder conf – binders of anti-gp120 antibody PG9, confirmation, biochemical, TR-FRET. shares compounds with PG9 Ab binder. TR-FRET PG9 antibody binding. inhibition, % at 6.7 µM. 90% of 1,500 active. AID 651571, 2012; in the data active = inhibition above about 9%
# PGV04 counter – binders of control antibody PGV04, counter-screen for PG9 antibody binder project, biochemical, TR-FRET, distinct HIV envelope site | shares compounds with PG9 Ab binder | inhibition, % at 6.7 µM | TR-FRET PGV04 antibody-gp120 binding | AID 651604, 2012 | 95% of 1,500 active; in the data active = inhibition above about 9.5%
# Rev-erbA confirm – modulators of Rev-erb alpha DNA binding, confirmation, biochemical, FITC-DNA, fluorescence polarization, single point; activation, % at 25 µM; shares compounds with Rev-erbA mod; 90 min; 61% of 3,000 active; AID 1259319, 2017;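 active = activation at or above a set limit, or at least 3 SD above the negative control mean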;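 also: 0% = 35 nM protein with DMSO and 100% = 750 nM protein high control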
# RORg DNA counter – modulation of RORgamma DNA binding, dose response, counter-screen for Rev-erb alpha modulator project, biochemical, fluorescence polarization, FITC-DNA; IC50, µM; purified RORgamma protein-FITC-DNA binding; 8% of 910 active; shares compounds with Rev-erbA mod;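 active = Compounds whose fitted half-maximal concentration for disrupting protein-DNA binding is below 10 micromolar; the record names Rev-erb in its text, so the target is in doubt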
# * hit, by the source's call; i = inactive; . = no result shown.
SMILES,PG9 Ab binder,NR2E3 ag-1,NR2E3 ag-2,Rev-erbA mod,NR2E3 ag confirm-2,GAL4-VP16 luc,others
CCc1c(C)[nH]n(-c2nc(-c3cccc([N+](=O)[O-])c3)cs2)c1=O,-4,2,-25,-1,.,.,
CC(=O)N1CCCc2cc(S(=O)(=O)N3CCCC(C(=O)N4CCN(c5cc(C)ccc5C)CC4)C3)ccc21 (centres undefined),-1,-4,98*,17*,91*,79*,Rev-erbA confirm=18*
Cc1cc(NC(=O)COC(=O)c2oc3c(ccc4ccccc43)c2C)no1,5,-2,27,-5,.,.,
CN(Cc1ccccc1)Cc1cc(=O)oc2ccccc12,-2,.,-30,5,.,.,
CC(C)C(C(=O)O)N1CCS(=O)(=O)CC1 (centres undefined),2,-4,-3,-2,.,.,
COc1ccc(CCNC(=O)CNC(=O)c2nn(-c3ccc(OC)c(OC)c3)c(=O)c3ccccc23)cc1OC,1,-3,-2,-2,.,.,
CC(NC(=O)CSc1nnc(-c2cc3cc(Cl)ccc3o2)n1C)c1ccccc1 (centres undefined),-2,0,0,2,.,.,
O=C(CSc1ncnc2c1oc1ccccc12)Nc1ccccc1C(F)(F)F,66*,44*,8,348*,.,.,NR2E3 ag confirm-1=70*;PPARg-NCOR2 ctr=74*;PG9 binder conf=27*;PGV04 counter=75*;Rev-erbA confirm=341*
Cc1[nH]c(=O)[nH]c(=O)c1C=CC(=O)NC(CO)CS(=O)Cc1ccccc1 (centres undefined),-2,.,12,8,.,.,
Cc1ccc2nc(NC(=O)COC(=O)CSc3nc(C)cc(C)n3)sc2c1,-1,0,-40,-4,.,.,
COc1ccccc1-c1n[nH]c(=S)n1N,1,2,-13,-1,.,.,
CSc1nsc(SCC(=O)Nc2nc3ccc(C)cc3s2)n1,10*,2,61,-5,45,32,PG9 binder conf=14*;PGV04 counter=18*
COc1ccc([C@@]23Oc4cc(OC)cc(OC)c4[C@]2(O)[C@H](O)[C@H](C(=O)N(C)C)[C@H]3c2ccccc2)cc1,-2,.,101*,-2,98*,96*,
CC(C)OC(=O)NCCOC(=O)Nc1ccc(Cl)c(Cl)c1,0,-1,64,-3,92*,74*,
O=c1cc(-c2cccc(Br)c2)nc(-c2ccccc2F)o1,-1,0,3,-2,.,.,
O=C(NCCCCCCNC(=O)c1ccccc1O)c1ccccc1O,1,1,67,7,88*,63,
Cc1nc2c(c(=O)c3ccccc3n2C)c(=O)n1C1CCCC1,-1,.,.,-3,.,.,
S=c1nc(SCc2ccccc2)[nH]c2ccccc12,7,35*,68,29*,18,-40,NR2E3 ag confirm-1=36*;PPARg-NCOR2 ctr=55*;Rev-erbA confirm=10
CCC1(O)C(=O)OCc2c1cc1n(c2=O)Cc2cc3cc(O)ccc3nc2-1 (centres undefined),19*,.,63,0,90*,27,PG9 binder conf=16*;PGV04 counter=31*
Cc1ccc(OCc2cc(C(=O)N3CCCCCCC3)no2)cc1C,-1,4,-65,6,.,.,
CCc1ccc(NC(=O)c2ccc(F)c(S(=O)(=O)NCC3COc4ccccc4O3)c2)cc1 (centres undefined),-2,-1,57,3,55,46,
CCOc1ccc(NC(=O)CNC(=O)c2nn(-c3ccc(OC)c(OC)c3)c(=O)c3ccccc23)cc1,40*,i,-8,111*,.,.,PG9 binder conf=23*;PGV04 counter=61*;Rev-erbA confirm=91*;RORg DNA counter=>40
O=C(NCCc1ccccc1)c1cc(-c2ccccc2)c(N2CCOCC2)s1,2,5,-18,-1,.,.,
Cc1ccc(-c2nc(NC(=O)CSc3nnnn3-c3ccccc3)ns2)cc1,13*,4,73*,18*,100*,29,PG9 binder conf=4;PGV04 counter=6;Rev-erbA confirm=10
Brc1cc(Br)c2ncnc(N3CCCCC3)c2c1,38*,34*,-16,76*,.,.,NR2E3 ag confirm-1=34*;PPARg-NCOR2 ctr=29*;PG9 binder conf=54*;PGV04 counter=63*;Rev-erbA confirm=40*;RORg DNA counter=2.8*
SMILES,PG9 Ab binder,NR2E3 ag-1,NR2E3 ag-2,Rev-erbA mod,NR2E3 ag confirm-2,GAL4-VP16 luc,others
CCC(=O)Nc1ccc(C(=O)CSc2nnc(-c3ccccc3F)n2C2CC2)cc1,-1,2,-19,-1,.,.,
Cc1cccc(C)c1NC(=O)COc1ccccc1C(=O)Nc1ccc(Br)cn1,62*,44*,-30,118*,.,.,NR2E3 ag confirm-1=42*;PPARg-NCOR2 ctr=49*;PG9 binder conf=61*;PGV04 counter=83*;Rev-erbA confirm=92*;RORg DNA counter=>40
CCCS(=O)(=O)c1cnc(C2COc3ccccc3O2)nc1N (centres undefined),0,1,56,4,43,12,
COc1cccc(CN(C)C(=O)c2cc(COc3ccc(-n4cncn4)cc3)on2)c1,2,3,66,6,46,41,
Cc1noc(C)c1S(=O)(=O)Nc1ccc(C(=O)N2CCN(c3ccc(Cl)cc3)CC2)cc1,-2,-1,65,1,86*,53,
Cc1ccc(C(=O)Nc2nc3ccccc3c(=O)s2)cc1,73*,23*,6,69*,.,.,NR2E3 ag confirm-1=43*;PPARg-NCOR2 ctr=46*;PG9 binder conf=78*;PGV04 counter=89*;Rev-erbA confirm=35*;RORg DNA counter=2.1*
O=[N+]([O-])c1ccc(NN=Cc2cccc3ccccc23)cc1,-1,.,-11,1,.,.,
COc1ccc(CC(=O)NNC(=O)CSc2nc(C)c(C)c(=O)[nH]2)cc1,-2,0,-7,2,.,.,
Clc1ccccc1Nc1nc(NCc2ccccc2)nc2ccsc12,18*,.,63,21*,50,55,PG9 binder conf=27*;PGV04 counter=36*;Rev-erbA confirm=5

# Assay outcomes as filed in PubChem.
